In ChEMBL document CHEMBL3804761, “Synthesis of a stable and orally bioavailable englerin analogue” (Bioorg Med Chem Lett, 2016):

Assays:
Type in all cases: functional
[1] = Growth inhibition of human SF268 cells assessed as cell growth at 10 uM incubated for 48 hrs by sulforhodamine B assay relative to control; settings: SF-268, 48 h, read-out: Activity
Outline: (§1)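 Run in the standard NCI 60-cell-line screen. Cells were exposed to drug for two days, and the read-out was sulforhodamine B staining. Compound was tested at a single final concentration of 10 µM in every line, and results are reported as growth percent.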

[2] = Growth inhibition of human LOXIMVI cells assessed as cell growth at 10 uM incubated for 48 hrs by sulforhodamine B assay relative to control; settings: LOX IMVI, read-out: Activity
Outline: (§2)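 Single-dose screen in the NCI 60-cell-line panel at one final concentration of 10 µM. Two-day drug exposure with a sulforhodamine B endpoint. Values are growth percent for each cell line.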

M14 = experiment: Growth inhibition of human M14 cells assessed as cell growth at 10 uM incubated for 48 hrs by sulforhodamine B assay relative to control; settings: M14, 48 h, read-out: Activity; outline: as §1
SK-MEL-2 = experiment: Growth inhibition of human SK-MEL-2 cells assessed as cell growth at 10 uM incubated for 48 hrs by sulforhodamine B assay relative to control; settings: SK-MEL-2, 48 h, read-out: Activity; outline: as §1
[3] = Growth inhibition of human UACC257 cells assessed as cell growth at 10 uM incubated for 48 hrs by sulforhodamine B assay relative to control; settings: UACC-257, 48 h, read-out: Activity
Outline: (§3)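 NCI 60-cell line standard protocol, one-dose screen: single final concentration 10 µM, 2-day drug exposure, sulforhodamine B (SRB) endpoint; read-out is growth percent relative to untreated control.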

786-0 [4] = experiment: Growth inhibition of human 786-0 cells assessed as cell growth at 10 uM incubated for 48 hrs by sulforhodamine B assay relative to control; settings: 786-0, 48 h, read-out: Activity; outline: as §1
[5] = Growth inhibition of human Caki1 cells assessed as cell growth at 10 uM incubated for 48 hrs by sulforhodamine B assay relative to control; settings: CAKI-1, 48 h, read-out: Activity; outline: as §1
[6] = Growth inhibition of human TK10 cells assessed as cell growth at 10 uM incubated for 48 hrs by sulforhodamine B assay relative to control; settings: TK-10, 48 h, read-out: Activity; outline: as §3
[7] = Growth inhibition of human DU145 cells assessed as cell growth at 10 uM incubated for 48 hrs by sulforhodamine B assay relative to control; settings: DU-145, 48 h, read-out: Activity; outline: as §1
[8] = Growth inhibition of human HCC2998 cells incubated for 48 hrs by sulforhodamine B assay; settings: HCC 2998, 48 h; for TGI: read-out: pTGI (converted)
Outline: (§4)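 NCI 60-cell-line panel, standard protocol. Cells exposed to compound for two days, growth read by sulforhodamine B staining. Tested at five 10-fold dilutions, top concentration 100 µM, to give dose-response curves.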

HT-29 = experiment: Growth inhibition of human HT-29 cells incubated for 48 hrs by sulforhodamine B assay; settings: HT-29, 48 h; for TGI: read-out: pTGI (converted); outline: as §4
SK-MEL-28 = experiment: Growth inhibition of human SK-MEL-28 cells incubated for 48 hrs by sulforhodamine B assay; settings: SK-MEL-28, 48 h; for TGI: read-out: pTGI (converted); outline: as §4
SK-MEL-5 = experiment: Growth inhibition of human SK-MEL-5 cells incubated for 48 hrs by sulforhodamine B assay; settings: SK-MEL-5, 48 h; for TGI: read-out: pTGI (converted); outline: as §4
[9] = Growth inhibition of human IGROV1 cells incubated for 48 hrs by sulforhodamine B assay; settings: IGROV-1, 48 h; for CC50: read-out: pLC50 (the source's name) (converted); for TGI: read-out: pTGI (converted); outline: as §4
786-0 [10] = experiment: Growth inhibition of human 786-0 cells incubated for 48 hrs by sulforhodamine B assay; settings: 786-0, 48 h; for TGI: read-out: pTGI (converted); outline: as §4
SN12C = experiment: Growth inhibition of human SN12C cells incubated for 48 hrs by sulforhodamine B assay; settings: for CC50: read-out: pLC50 (the source's name) (converted); for TGI: read-out: pTGI (converted)
Outline: (§5)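 Tested in the standard NCI 60-cell-line protocol with two-day drug exposure and a sulforhodamine B endpoint. Compounds were first screened at a single final concentration of 10 µM, reported as growth percent. They were then run as five 10-fold dilutions starting from a high concentration of 100 µM to give dose-response curves.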

MDA-MB-231 = experiment: Growth inhibition of human MDA-MB-231 cells incubated for 48 hrs by sulforhodamine B assay; settings: MDA-MB-231, 48 h; for CC50: read-out: pLC50 (the source's name) (converted); for TGI: read-out: pTGI (converted); outline: as §4
[11] = Growth inhibition of human Hs 578T cells incubated for 48 hrs by sulforhodamine B assay; settings: for CC50: read-out: pLC50 (the source's name) (converted); for TGI: read-out: pTGI (converted)
[12] = Growth inhibition of human BT549 cells incubated for 48 hrs by sulforhodamine B assay; settings: BT-549, 48 h; for CC50: read-out: pLC50 (the source's name) (converted); for TGI: read-out: pTGI (converted); outline: as §4
T47D = experiment: Growth inhibition of human T47D cells incubated for 48 hrs by sulforhodamine B assay; settings: for CC50: read-out: pLC50 (the source's name) (converted); for TGI: read-out: pTGI (converted); outline: as §5
MDA-MB-468 = experiment: Growth inhibition of human MDA-MB-468 cells incubated for 48 hrs by sulforhodamine B assay; settings: MDA-MB-468, 48 h; for CC50: read-out: pLC50 (the source's name) (converted); for TGI: read-out: pTGI (converted); outline: as §4
SR = experiment: Growth inhibition of human SR cells assessed as cell growth at 10 uM incubated for 48 hrs by sulforhodamine B assay relative to control; settings: read-out: Activity; outline: as §1
[13] = Growth inhibition of human HOP62 cells assessed as cell growth at 10 uM incubated for 48 hrs by sulforhodamine B assay relative to control; settings: HOP-62, 48 h, read-out: Activity; outline: as §1
NCI-H322M = experiment: Growth inhibition of human NCI-H322M cells assessed as cell growth at 10 uM incubated for 48 hrs by sulforhodamine B assay relative to control; settings: read-out: Activity; outline: as §1
[14] = Growth inhibition of human COLO205 cells assessed as cell growth at 10 uM incubated for 48 hrs by sulforhodamine B assay relative to control; settings: COLO 205, 48 h, read-out: Activity; outline: as §1
[15] = Growth inhibition of human HCT116 cells assessed as cell growth at 10 uM incubated for 48 hrs by sulforhodamine B assay relative to control; settings: HCT-116, 48 h, read-out: Activity; outline: as §1
[16] = Growth inhibition of human HL-60(TB) cells assessed as cell growth at 10 uM incubated for 48 hrs by sulforhodamine B assay relative to control; settings: HL-60, 48 h, read-out: Activity; outline: as §2
[17] = Growth inhibition of human RPMI8226 cells assessed as cell growth at 10 uM incubated for 48 hrs by sulforhodamine B assay relative to control; settings: RPMI-8226, 48 h, read-out: Activity; outline: as §1

## C/C(=C\C(=O)O[C@H]1[C@@H]2[C@H](C)CC[C@H]2[C@]2(C)O[C@@]1(C(C)C)C[C@H]2NC(=O)CO)c1ccccc1
[1]
  growth at 10 µM: 106%
[2]
  growth at 10 µM: 100%
M14
  growth at 10 µM: 100%
SK-MEL-2
  growth at 10 µM: 104%
[3]
  growth at 10 µM: 92.4%
786-0 [4]
  growth at 10 µM: 93.5%
[5]
  growth at 10 µM: 99%
[6]
  growth at 10 µM: 109%
[7]
  growth at 10 µM: 119%
[8]
  GI50: 34.7 µM
  LC50: > 100 µM
  TGI: > 100 µM
HT-29
  GI50: 40.7 µM
  LC50: > 100 µM
  TGI: > 100 µM
SK-MEL-28
  GI50: 45.7 µM
  LC50: > 100 µM
  TGI: > 100 µM
SK-MEL-5
  GI50: 19.5 µM
  LC50: 95.5 µM
  TGI: 43.7 µM
[9]
  GI50: > 100 µM
  CC50: > 100 µM
  TGI: > 100 µM
786-0 [10]
  GI50: 33.9 µM
  LC50: > 100 µM
  TGI: > 100 µM
SN12C
  GI50: 11.5 µM
  CC50: > 100 µM
  TGI: 66.1 µM
MDA-MB-231
  GI50: 38 µM
  CC50: > 100 µM
  TGI: > 100 µM
[11]; read-out: GI50
  GI50: 2.24 µM
[11]; read-out: pGI50 (converted)
  GI50: 2.24 µM
[11]
  CC50: > 100 µM
  TGI: 6.92 µM
[12]
  GI50: 22.4 µM
  CC50: > 100 µM
  TGI: 69.2 µM
T47D
  GI50: 20.4 µM
  CC50: > 100 µM
  TGI: > 100 µM
MDA-MB-468
  GI50: 28.8 µM
  CC50: > 100 µM
  TGI: > 100 µM
SR
  growth at 10 µM: 117%
[13]
  growth at 10 µM: 97.6%
NCI-H322M
  growth at 10 µM: 105%
[14]
  growth at 10 µM: 107%
[15]
  growth at 10 µM: 101%

## CC(C)[C@@]12C[C@@H](NC(=O)CO)[C@@](C)(O1)[C@@H]1CC[C@@H](C)[C@H]1[C@@H]2OC(=O)/C=C/C1CCCCC1
[1]
  growth at 10 µM: 106%
M14
  growth at 10 µM: 104%
SK-MEL-2
  growth at 10 µM: 99.2%
[3]
  growth at 10 µM: 98.2%
786-0 [4]
  growth at 10 µM: 100%
[5]
  growth at 10 µM: 88.7%
[6]
  growth at 10 µM: 94.1%
[7]
  growth at 10 µM: 116%
[8]
  GI50: > 44.7 µM
  LC50: > 44.7 µM
  TGI: > 44.7 µM
HT-29
  GI50: > 44.7 µM
  LC50: > 44.7 µM
  TGI: > 44.7 µM
SK-MEL-28
  GI50: > 44.7 µM
  LC50: > 44.7 µM
  TGI: > 44.7 µM
SK-MEL-5
  GI50: > 44.7 µM
  LC50: > 44.7 µM
  TGI: > 44.7 µM
[9]
  GI50: > 44.7 µM
  CC50: > 44.7 µM
  TGI: > 44.7 µM
786-0 [10]
  GI50: > 44.7 µM
  LC50: > 44.7 µM
  TGI: > 44.7 µM
SN12C
  GI50: > 44.7 µM
  CC50: > 44.7 µM
  TGI: > 44.7 µM
MDA-MB-231
  GI50: > 44.7 µM
  CC50: > 44.7 µM
  TGI: > 44.7 µM
[11]; read-out: GI50
  GI50: 6.17 µM
[11]; read-out: pGI50 (converted)
  GI50: 6.17 µM
[11]
  CC50: > 44.7 µM
  TGI: 18.6 µM
[12]
  GI50: > 44.7 µM
  CC50: > 44.7 µM
  TGI: > 44.7 µM
T47D
  GI50: > 44.7 µM
  CC50: > 44.7 µM
  TGI: > 44.7 µM
MDA-MB-468
  GI50: > 44.7 µM
  CC50: > 44.7 µM
  TGI: > 44.7 µM
[16]
  growth at 10 µM: 111%
[17]
  growth at 10 µM: 134%
SR
  growth at 10 µM: 93.2%
[13]
  growth at 10 µM: 108%
NCI-H322M
  growth at 10 µM: 97.7%
[14]
  growth at 10 µM: 113%
[15]
  growth at 10 µM: 103%

## CC(C)[C@@]12C[C@@H](NC(=O)CF)[C@@](C)(O1)[C@@H]1CC[C@@H](C)[C@H]1[C@@H]2OC(=O)/C=C/c1ccccc1
[1]
  growth at 10 µM: 97.7%
[2]
  growth at 10 µM: 102%
M14
  growth at 10 µM: 96.7%
SK-MEL-2
  growth at 10 µM: 117%
[3]
  growth at 10 µM: 105%
786-0 [4]
  growth at 10 µM: 97.3%
[5]
  growth at 10 µM: 80.9%
[6]
  growth at 10 µM: 104%
[7]
  growth at 10 µM: 115%
[16]
  growth at 10 µM: 105%
[17]
  growth at 10 µM: 94.3%
SR
  growth at 10 µM: 85.5%
[13]
  growth at 10 µM: 90.8%
NCI-H322M
  growth at 10 µM: 97.4%
[14]
  growth at 10 µM: 103%
[15]
  growth at 10 µM: 87.4%
